These results are taken from ChEMBL document CHEMBL4043163, “Methyl propiolate and 3-butynone: Starting points for synthesis of amphiphilic 1,2,3-triazole peptidomimetics for antimicrobial evaluation” (Bioorg Med Chem, 2017).

Calls of active or inactive are those of the source. The calls are words filed in the database; no cut-off is given here.

The test system of one data set is Enterococcus faecalis. In words: Antimicrobial activity against Enterococcus faecalis ATCC 29212 assessed as growth inhibition incubated overnight at 37degC by visual and photometry based method. The data set is classed as functional.
Data set [1] deals with Staphylococcus epidermidis. In words: Inhibition of biofilm formation of Staphylococcus epidermidis at =<64 ug/ml incubated overnight at 37degC by crystal violet based assay. The data set is classed as functional.
A short description of data set [2]: Selectivity index, ratio of EC50 for human HepG2 cells to MIC for Streptococcus agalactiae ATCC 12386. In kind it is toxicity. The following applies: read-out: Selectivity Index. The method in brief:
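Selectivity index computed as HepG2 EC50 (24 h MTS assay) divided by S. agalactiae MIC.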

In a further data set the test system is Streptococcus agalactiae. The data set is described as follows: Antimicrobial activity against Streptococcus agalactiae ATCC 12386 assessed as growth inhibition incubated overnight at 37degC by visual and photometry based method. The data set is classed as functional.
In data set [3] the test system is Escherichia coli. The data set is described as follows: Antimicrobial activity against Escherichia coli ATCC 25922 assessed as growth inhibition incubated overnight at 37degC by visual and photometry based method. The data set is classed as functional.
Data set [4] relates to Pseudomonas aeruginosa. The data set is described as follows: Antimicrobial activity against Pseudomonas aeruginosa ATCC 27853 assessed as growth inhibition incubated overnight at 37degC by visual and photometry based method. In kind it is functional.
The next data set has as its system HepG2. The data set is described as follows: Cytotoxicity against human HepG2 cells incubated for 24 hrs by CellTiter 96 aqueous one solution reagent based assay. Conditions: HepG2, 24 h. The data set is classed as cell-based. In a few lines: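 HepG2 seeded 20,000 cells/well overnight, then exposed 24 h to a concentration range in serum-free MEM Earle's (gentamycin, NEAA, pyruvate, alanyl-glutamine); MTS reagent 1 h, absorbance 485 nm; % survival versus medium and Triton X-100 controls; EC50 from four-parameter normalized nonlinear regression.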

The subject of data set [5] is Staphylococcus aureus. The data set is described as follows: Antimicrobial activity against Staphylococcus aureus ATCC 25923 assessed as growth inhibition incubated overnight at 37degC by visual and photometry based method. In kind it is functional.
Data set [6] has as its system Escherichia coli. The data set is described as follows: Antimicrobial activity against Escherichia coli ATCC 25922 assessed as growth inhibition =<64 ug/ml incubated overnight at 37degC by visual and photometry based method. In kind it is functional.
The test system of data set [7] is Staphylococcus epidermidis. In words: Inhibition of biofilm formation of Staphylococcus epidermidis incubated overnight at 37degC by crystal violet based assay. The data set is classed as functional.
The test system of data set [8] is Staphylococcus aureus. In words: Antimicrobial activity against Staphylococcus aureus ATCC 25923 assessed as growth inhibition =<64 ug/ml incubated overnight at 37degC by visual and photometry based method. The data set is classed as functional.
For data set [9], the system named is Pseudomonas aeruginosa. The data set is described as follows: Antimicrobial activity against Pseudomonas aeruginosa ATCC 27853 assessed as growth inhibition =<64 ug/ml incubated overnight at 37degC by visual and photometry based method. The data set is classed as functional.

For orientation: EC50 means the concentration giving half of the maximal effect. A higher EC50 goes with weaker potency. With `CC(C)(C)c1cc(-n2cc(C(=O)NCCN)nn2)cc(C(C)(C)C)c1.Cl`, the MIC is 32 µg/mL in the data set on Enterococcus faecalis; 16 µg/mL with Streptococcus agalactiae; 16 µg/mL in the data set with Escherichia coli [3]; 32 µg/mL in the data set with Pseudomonas aeruginosa [4]; 16 µg/mL in the data set with Staphylococcus aureus [5]. The inhibition result in data set [1] was “inactive”. Besides, the selectivity ratio in data set [2] is 0.5. The compound also showed an EC50 in the data set with HepG2 of 8 µg/mL.
With `C/C(=N\NC(=N)N)c1cn(-c2ccc(OCc3cc(C(C)(C)C)cc(C(C)(C)C)c3)cc2)nn1.Cl`, the MIC was found to be 64 µg/mL in the data set with Enterococcus faecalis, 0.5 µg/mL in the data set on Streptococcus agalactiae and 4 µg/mL in data set [7]. Besides, the selectivity ratio in data set [2] came to 3.86. Moreover, the EC50 in the data set on HepG2 came to 1.9 µg/mL. Also, the “growth inhibition (GI)” value with Escherichia coli [6], with Staphylococcus aureus [8] and with Pseudomonas aeruginosa [9] was “inactive” each time.
